Published values collected from several papers.
Protocols differ between the studies behind these lines.

COc1ccc2nccc(N3CCc4c(cc(Cn5ccnc5)cc4-c4cn(C)nc4C(F)(F)F)C3=O)c2c1 — Tmax (male CD-1 mouse; plasma; oral; 50 mg/kg): 78 min
COc1cc(C(=O)N2CCC(N3CCN(C)CC3)CC2)ccc1Nc1ncc2c(n1)N(C)c1ccccc1C(=O)N2C — Tmax (mouse; plasma; oral; 10 mg/kg): 60 min
CCc1ccc(Cc2cc([C@@H]3O[C@H](CO)[C@@H](O)[C@H](O)[C@H]3O)cc3c2CCC3)cc1 — Tmax (male C57BL/6 mouse; plasma; oral; 3 mg/kg): 30 min
OC[C@H]1O[C@@H](c2ccc(Cl)c(Cc3ccc(O[C@H]4CCOC4)cc3)c2)[C@H](O)[C@@H](O)[C@@H]1O — Tmax (CD-1 mouse; plasma; oral; 10 mg/kg): 15 min
CS(=O)(=O)CCNCc1ccc(-c2ccc3ncnc(Nc4ccc(OCc5cccc(F)c5)c(Cl)c4)c3c2)o1 — Tmax (nude mouse; plasma; oral; 50 mg/kg; single dose): 60 min
COc1ccc(C(O)COc2ccc(-c3csc(-c4ccc(OCC(O)c5ccc(OC)c(OC)c5)cc4)n3)cc2)cc1OC (centres unmarked) — Tmax (C57BL/6 mouse; plasma; oral; 75 mg/kg): 60 min
CCc1cc(OC)c2nccc(N3CCc4c(cc(Cn5ccnc5)cc4-c4cn(C)nc4C(F)(F)F)C3=O)c2c1 — Tmax (male CD-1 mouse; plasma; oral; 150 mg/kg): 30 min
COc1cc(/C=C/C(=O)CC(=O)/C=C/c2ccc(O)c(OC)c2)ccc1O — Tmax (HPLC; Swiss mouse; plasma; oral; 2 g/kg): 120 min
CC(C)c1cnn2c(NCc3ccccc3)cc(NC[C@H]3CCNC[C@@H]3O)nc12 — Tmax (female nude mouse; tumour; oral; 100 mg/kg; tumour-bearing): 360 min
CNC(=O)c1cc(Oc2ccc(NC(=O)Nc3ccc(Cl)c(C(F)(F)F)c3)c(F)c2)ccn1 — Tmax (male mouse; plasma; oral; 10 mg/kg; single dose): 162 min
Cc1cc(NC(=O)c2cccc3cc(-c4cccc5[nH]nc(N)c45)ccc23)ccc1F — Tmax (male CD-1 mouse; brain; oral; 10 mg/kg): 120 min
Cc1cc(Nc2ccc3ccccc3c2)n2ncnc2n1 — Tmax (male Swiss mouse; plasma; oral; 50 mg/kg; single dose): 30 min
CCc1cc(C(=O)NC)c2nccc(N3CCc4c(cc(Cn5ccnc5)cc4-c4cn(C)nc4C(F)(F)F)C3=O)c2c1 — Tmax (male CD-1 mouse; plasma; oral; 150 mg/kg): 30 min
CC(C)(C)c1cc(NC(=O)Nc2ccc(Oc3ccnc4[nH]c(=O)cnc34)cc2F)n(-c2ccccc2)n1 — Tmax (BALB/c mouse; plasma; intravenous; 2 mg/kg): 4.98 min
O=S(=O)(c1ccc(-c2ccc3nccc(Nc4ccncn4)c3c2)cc1)N1CCOCC1 — Tmax (female BALB/c mouse; brain; intraperitoneal; 10 mg/kg): 15 min
Cc1ccc(NC(=O)c2ccc(CN3CCN(C)CC3)cc2)cc1Nc1nccc(-c2cncc(-c3oncc3C)c2)n1 — Tmax (male C57BL/6 mouse; plasma; oral; 100 mg/kg/day): 240 min
COc1ccc2c3c1O[C@H]1C[C@@H](OC(=O)c4ccccc4)C=C[C@@]31CCN(C)C2 — Tmax (mouse; brain; intravenous; 3 mg/kg): 3 min
NC(=O)c1cc(Oc2ccc(NC(=O)Nc3ccc(Cl)c(C(F)(F)F)c3)c(F)c2)cc[n+]1[O-] — Tmax (mouse; plasma; oral; 10 mg/kg; single dose): 450 min
Cc1ncsc1-c1ccc(CNC(=O)[C@@H]2C[C@@H](O)CN2C(=O)[C@@H](NC(=O)CCCCCCCCCCCC(=O)NCCCCC#Cc2cccc(-c3nn(-c4nc(C(=O)O)cs4)c(CC4CC4)c3Cc3ccc(S(N)(=O)=O)cc3)c2)C(C)(C)C)cc1 — Tmax (male Swiss mouse; plasma; intraperitoneal; 5 mg/kg; single dose): 480 min
CC(C)(C)c1ccc(O)c(CN(Cc2cc(C(C)(C)C)ccc2O)C2CCC(NC(N)=O)CC2)c1 (centres unmarked) — Tmax (male C57BL/6 mouse; plasma; oral; 10 mg/kg; single dose): 30 min
Cc1cc(Nc2ccc(S(F)(F)(F)(F)F)cc2)n2ncnc2n1 — Tmax (male Swiss mouse; plasma; oral; 100 mg/kg; single dose): 120 min
CN1C(=O)c2ccccc2[S@+]([O-])c2ccc(C(=O)NCCc3cccs3)cc21 — Tmax (male C57BL/6 mouse; plasma; intraperitoneal; 30 mg/kg; single dose): 15 min
COc1cc(OC)c2nccc(N3CCc4c(cc(Cn5ccnc5)cc4-c4cn(C)nc4C(F)(F)F)C3=O)c2c1 — Tmax (male CD-1 mouse; plasma; oral; 50 mg/kg): 42 min
Cc1noc([C@H](Cc2c[nH]cn2)NC(=O)CN(CCCc2ccccc2)CC(=O)O)n1 — Tmax (male C57BL/6 mouse; plasma; intraperitoneal; 30 mg/kg): 10 min
CSc1cc(Oc2ccnc3[nH]c(=O)cnc23)ccc1NC(=O)Nc1cc(C(C)(C)C)nn1-c1ccccc1 — Tmax (BALB/c mouse; plasma; oral; 10 mg/kg): 180 min
c1ccc(-c2nc(N3CCC(c4ccccn4)C3)c3ccccc3n2)nc1 (centres unmarked) — Tmax (female BALB/c mouse; plasma; oral; 50 mg/kg): 78 min
CNC(=O)[C@H](Cc1c[nH]cn1)NC(=O)CN(CCCc1ccccc1)CC(=O)OC — Tmax (male C57BL/6 mouse; plasma; intraperitoneal; 30 mg/kg): 10 min
O=C(c1cc2cc(F)ccc2[nH]1)c1c[nH]c2c(F)cccc12 — Tmax (female mouse; plasma; intraperitoneal; 6 mg/kg): ~15 min
Cc1ccc2cncc(N3CCc4c(cc(Cn5ccnc5)cc4-c4cn(C)nc4C(F)(F)F)C3=O)c2c1 — Tmax (male CD-1 mouse; plasma; oral; 10 mg/kg): 18 min
CN1CCC[C@H](CN2c3ccccc3Sc3ccccc32)C1.Cl — Tmax (mouse; plasma; oral; 64 mg/kg; single dose): 120 min
C=CC(=O)N1CC2CC(n3nc(-c4ccc(C(=O)Nc5ccccn5)cc4)c4c(N)ncnc43)CC2C1 (centres unmarked) — Tmax (SCID mouse; plasma; oral; 3 mg/kg): 15 min
CNCCN(C)c1cc(C#N)cc(CCc2cc(C)cc(N)n2)c1 — Tmax (male BALB/c mouse; brain; oral; 10 mg/kg): 240 min
COc1nc(-c2cc(C)c(N[C@@H](C)c3ccc(F)cc3)nn2)ccc1-n1cnc(C)c1 — Tmax (male CD-1 mouse; plasma; intravenous; 1 mg/kg; single dose): 4.98 min
[Cl-].c1csc([I+]c2cccs2)c1 — Tmax (mouse; plasma; intraperitoneal): ≤ 1 min
COc1nc(-c2cc(C)c(N[C@@H](C)c3c(F)cc(F)cc3F)nn2)ccc1-n1cnc(C)c1 — Tmax (male CD-1 mouse; plasma; oral; 5 mg/kg; single dose): 120 min
CC=Cc1ccc(O)c(OC)c1 — Tmax (mouse; lung; intranasal; 100 mg/kg): 5 min
COc1nc(-c2cc(C)c(N[C@@H](C)c3cc(F)cc(F)c3)nn2)ccc1-n1cnc(C)c1 — Tmax (male CD-1 mouse; plasma; oral; 5 mg/kg; single dose): 60 min
CN1CCN(C(=O)CN[C@@H]2C[C@H]2c2ccc(OCc3ccccc3)cc2)CC1 — Tmax (mouse; plasma; intraperitoneal; 10 mg/kg): 4.8 min
